Results on seven molecules are retold here after PMC10676332 (Drugs in R&D, 2023).

Where two headings read alike, the source gives them in different places.

The conditions of data set [1]: cited from earlier work.
For data set [2] the following is noted: single 160 mg dose, fasted, cited from earlier work.
Another data set in a line: Safety assessment. The data set is classed as in vivo, human. Summed up: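 Randomized crossover in healthy adults (fasted-fed or fed-fasted, 14-day washout). A TEAE counted any AE absent before dosing, or pre-existing and worsening in intensity or frequency after dosing. AEs graded; serious AEs and discontinuations recorded. Analysis set: every subject receiving at least one dose.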

The next data set can be described thus: In vitro solubility. The data set is classed as physicochemical.
Data set [3] is classed as in vivo, human. The following applies: 160 mg single oral dose. Summed up: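 Healthy adults randomized 1:1 to fasted-fed or fed-fasted sequence, 14-day washout; ≥10-h overnight fast pre-dose, no drinking 1 h before to 2 h after, fasting 4 h post-dose. Plasma sampled pre-dose to 168 h, spun 1700g, 2–8 °C, 10 min, kept −70 °C; validated LC-MS/MS; non-compartmental parameters. Ln-transformed Cmax/AUC in linear mixed model; fed/fasted GMR with 90% CI, limits 0.80–1.25.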

The next data set deals with ALK-positive NSCLC. Particulars: cited from earlier work; for Objective response rate (ORR): phase I; for IRC-assessed ORR: phase II.
The target in data set [4] is wild-type and mutant ROS1. The following applies: preclinical data; cited from earlier work.
The next data set has as its system Caco-2. The data set is described as follows: Caco-2 permeability assay. The data set is classed as in vitro ADME. The following applies: Caco-2, concentrations 2.00 to 50.0 µM.
Data set [5] can be described thus: Metabolism in human liver microsomes. The data set is classed as in vitro ADME. For orientation: Microsomes from liver hold many membrane-bound enzymes, among them those of drug oxidation.
In another data set the target is ALK. The following applies: preclinical data; cited from earlier work.
The next data set deals with HCC78 cells. Particulars: cited from earlier work.
Data set [6] has as its system ROS1 wild-type and G2032R mutant xenograft models. The following applies: cited from earlier work.
In data set [7] the test system is BaF3 cells expressing ROS1 fusion wild-type and resistance mutants. Particulars: cited from earlier work.
For data set [8] the following is noted: oral administration with food vs fasted; cited from earlier work.
[9] abbreviates: 160 mg single dose, fed (high-fat meal).
The mark [10] stands for this setting: oral 20–210 mg/day, ALK-positive NSCLC patients.

In the case of `COc1cc(N2CCC(N3CCN(C)CC3)CC2)ccc1Nc1ncc(Cl)c(Nc2ccccc2P(C)(C)=O)n1` [brigatinib], the BCS class entry in data set [1] (approved ALK and ROS1 TKIs) is “BCS class I”.

With `C[C@H]1Oc2cc(cnc2N)-c2c(nn(C)c2C#N)CN(C)C(=O)c2ccc(F)cc21` [lorlatinib], in [1] (approved ALK and ROS1 TKIs), the BCS class result is given as “BCS class IV”.

In the case of `Cc1cc(Nc2ncc(Cl)c(Nc3ccccc3S(=O)(=O)C(C)C)n2)c2c(c1C1CCN(C)CC1)C[C@@H](C)O2` [SAF-189s], the “AUC0-∞, geometric mean (CV%)” value in [2] (nine patients) was 1970 (30.0) ng·h/mL. Further, the “Cmax, geometric mean (CV%)” value in data set [2] (nine patients) was 41.9 (27.0) ng/mL. Besides, the “t½, geometric mean (CV%)” value in [2] (nine patients) is 39.3 (25.6) h. Moreover, the Median tmax in data set [2] (patients) is given as 3.0 h. The “Incidence of TEAEs” value turned out to be 54.2% in “Safety assessment” (160 mg single dose, fasted) and 29.2% in “Safety assessment” (setting [9]). Besides, the “Incidence of gastrointestinal disorders” value amounted to 41.7% in “Safety assessment” (160 mg single dose, fasted) and 4.2% in “Safety assessment” (setting [9]). In addition, the Incidence of headache turned out to be 12.5% in the data set “Safety assessment” (160 mg single dose, fasted) and 0.0% in “Safety assessment” (setting [9]). Further, the “Serious AEs” value in “Safety assessment” (160 mg single dose, fasted and fed) was “no serious AEs were reported”. For the same molecule, the “Discontinuation of the study due to an AE” value in the data set “Safety assessment” (160 mg single dose, Grade 1 vomiting) was “Only one volunteer”. In addition, the Tolerability entry is “generally well tolerated” in “Safety assessment” (single doses of 160 mg, healthy volunteers) and “well tolerated” in the data set on ALK-positive NSCLC (oral 20–210 mg/day, fasted state, ALK-positive NSCLC patients). The Solubility entry is recorded as “slightly soluble” in the data set “In vitro solubility” (0.1 mol/L hydrochloric acid, in vitro) and “poor solubility” in “In vitro solubility” (pH 6.8, in vitro). For the same molecule, the “Effect of high-fat meal on the PK profile” value in [3] (fed vs fasted) is given as “minimal effect”. The “Geometric mean ratio: fed/fasted, AUC0-t” value in [3] (n = 23) was 105.1%. The “Geometric mean ratio: fed/fasted, AUC0-∞” value in data set [3] (n = 23) is 105.5%. Also, the “Geometric mean ratio: fed/fasted, Cmax” value in data set [3] (n = 23) is listed as 109.1%. For the same molecule, the Anti-tumor efficacy entry in the data set with ALK-positive NSCLC (setting [10]) is given as “promising anti-tumor efficacy”. Moreover, the Intracranial activity entry in the data set on ALK-positive NSCLC (setting [10]) was “had intracranial activity”. The “Objective response rate (ORR)” value was 72.7% in the data set with ALK-positive NSCLC (ALK inhibitor-naive subgroup (8/11)); 62.2% in the data set with ALK-positive NSCLC (all patients (28/45), oral 20–210 mg/day, fasted); 63.0% in the data set with ALK-positive NSCLC (brain metastases subgroup (17/27)). Also, the “IRC-assessed ORR” value in the data set with ALK-positive NSCLC (ALK inhibitor-naive patients (95/104)) is 91.3%; in the data set with ALK-positive NSCLC (all patients (116/150)), 77.3%; with ALK-positive NSCLC (brain metastases subgroup (50/71)), 70.4%; in the data set on ALK-positive NSCLC (crizotinib-pretreated group (17/26)), 65.4%. Further, in the data set with ALK-positive NSCLC (single doses of 160 mg, most AEs Grade 1 or 2), the “Tolerability of single doses” value is recorded as “generally well tolerated”. Further, the “IC50 against wild-type and mutant ROS1 kinase activity” value in data set [4] is “sub-nanomolar to nanomolar”. Also, in data set [1] (low solubility and low gastrointestinal permeability), the BCS class result was “class IV”. For the same molecule, the Drug efflux result in the data set on Caco-2 is listed as “evidence of drug efflux”. Moreover, the Permeability result in the data set on Caco-2 is reported as “low permeability”. The Main metabolizing enzyme entry in [5] was “mainly metabolized by cytochrome P450 3A4 (CYP3A4)”. Further, the “IC50 against ALK kinase activity” value at ALK is reported as “sub-nanomolar to nanomolar”. For the same molecule, the “Inhibition of cell proliferation” value (in the data set on HCC78 cells; in data set [7]) was “potent inhibition” each time. For the same molecule, the “Growth of xenograft models” value in data set [6] is given as “inhibited growth”.

Consider `CCc1cc2c(cc1N1CCC(N3CCOCC3)CC1)C(C)(C)c1[nH]c3cc(C#N)ccc3c1C2=O` [alectinib], for which the BCS class result in data set [1] (approved ALK and ROS1 TKIs) is given as “BCS class IV”.

Take `C[C@@H](Oc1cc(-c2cnn(C3CCNCC3)c2)cnc1N)c1c(Cl)ccc(F)c1Cl` [crizotinib]: the BCS class result in data set [1] (approved ALK and ROS1 TKIs) is recorded as “BCS class IV”.

As for `CN1CCN(c2ccc(C(=O)Nc3n[nH]c4ccc(Cc5cc(F)cc(F)c5)cc34)c(NC3CCOCC3)c2)CC1` [entrectinib], the BCS class result in [1] (approved ALK and ROS1 TKIs) was “BCS class II”.

Turning to `Cc1cc(Nc2ncc(Cl)c(Nc3ccccc3S(=O)(=O)C(C)C)n2)c(OC(C)C)cc1C1CCNCC1` [ceritinib], in data set [8], the “Effect of food on drug exposure / PK” value is reported as “improved exposure”; the “Effect of food on safety” value was “improved exposure and safety with food”. The BCS class result in data set [1] (approved ALK and ROS1 TKIs) is on record as “BCS class IV”.
